The labels stand for the following.
B1: tRNA (parent)
chain: CUCUCGGUAGCCAAGUUGGUUUAAGGCGCAAGACUUUAAUUUAUCACUACGAAAUCUUGAGAUCGGGCGUUCGACUCGCCCCCGGGAGAUUUUUUCCUCGAGCAA

Variants at the floor of the assay were thinned out.

Here are results for 27 variants from the RNAGym collection of RNA variant scans (doi:10.1101/gad.245936.114).

The variants in this series derive from B1. In words: nonsense suppression (GFP-seq) (ratio to wild type); higher = more function; SUP4oc tRNA, yeast GFP reporter sort-seq. The method, boiled down: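 Each variant's nonsense suppression (GFPSEQ) is a cell-share-weighted bin median GFP/RFP relative to the unmutated parent tRNA. Yeast with genome-integrated tRNA variants from a ~3% random-mutation library, a galactose-driven GFP ochre reporter and RFP were grown in raffinose/galactose medium with 80 mg/L adenine, then sorted into GFP/RFP bins for Illumina sequencing. Variants needed ≥100 reads and ≥30 cells.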
Regarding GUCUCGGUAGCCUAGUUGGUUUAAUGCGCAAGACUUUAAUUUAUCACUACGAAAUCUUCAGAUCGGGCGUUCGACUCGCCCCCGGGAGAUUUUUUCCUCGAGCAA [C1G A13U G25U G59C], the nonsense suppression is no more than 0.026.
As for GUCUCGGUAGCCAAGUUGGUUUAAGGCGCAAGACUUUAAUUUAUCACUACGAACUCUUGAGAUCGGGCGUUCGACUCGCCCCCGGGAGAUUUUUUCCUCGAGCAA [C1G A54C], the figure is 0.0309.
For the variant AUCUCGGUAGCCAAGUUGGUUUAAGGCGCAAGACUUUAAUUUAUCACUACGAAGUCUUGAGUUCGGGCGUUCGACUCGCCCCCGGGAGAUUUUUUCCUCGAGCAA [C1A A54G A62U], the nonsense suppression is no more than 0.026.
As for AUCUCGGUAGCCAAGUUGGUUUAAGGCGCAUGACUUUAAUUUAUCACUACGAAAUCUUGAGAUCGGGCGUUCGACUCGCCCCCAGGAAAUUUUUUCCUCGAGCAA [C1A A31U G84A G88A], the figure is no more than 0.026; as for GUCUCGGUAGCCAAGUUGGUUUAAGGCGCAUGACUUUAAUUUAUCACUACGAAAUCUUGAGAUCGGGCGUUCGACUCGCCCCCGGGAAAUUUUUUCCUCGAGCAA [C1G A31U G88A], no more than 0.026; as for GUCUCGGUAGCCAAGUUGGUUUAAGGCGCAAGACUUUAAUUUAUCACUACGAAAUCUUGAGAUCGGGCGUUCGACUCGCCCCCGGGGGAUUUUUUCCUCGAGCAA [C1G A87G], no more than 0.026.
In the case of AUCUCGGUAGCCUAGUUGGUUUAAGGCGCAAGACUUUAAUUUAUCACUACGAAAUCUUGAGAUCGGGCGUUCGACUCGCCCCCGGGAGAUUUUUUCCUCGAGCAA [C1A A13U] it was no more than 0.026; in that of AUCUCGGUAGCCAAGUUGGUUUAAGGCGCGAGACUUUAAUUUAUCACUACGAAAUCUUGAGAUCGGGCGUUCGACUCGCCCCCGAGAGAUUUUUUCCUCGAGCAA [C1A A30G G85A], 0.0742.
In the case of AACUCGGUAGCCAAGUUGGUUUAAGGCGCAAGACCUUAAUUUAUCACUACGAAAUCUUGAGAUCGGGCGAUCGACUCGCCCCCGGGAGAUUUUUUCCUCGAGCAA [C1A U2A U35C U70A] it was no more than 0.026.
For the variant AUCUCGGUAGCCAAGUGGGGUUAAGGCGCAAGACUUUAAUUUAUCACUACGAAAUCUUGAGAUCGGGCGUUCGACUCGCCCCCGGGAGAUUUUUUCCUCGAGCAA [C1A U17G U20G], the nonsense suppression was no more than 0.026.
As for AUCUCGGUAGCCAAGUUGGUUUAAGGCGCCAGACUUUAAUUUAUCACUACGAAAUCUUGAGAUCGGGCGUUCGACUCGCCCCCGGGAGAUUUUUUCCUCGAGCAA [C1A A30C], the figure is no more than 0.026.
As for GUCUCGGUAGCCAAGUUGGUUUAAGGCGCAAGACUUUAAUUUAUCACUACGAAGUCUUGAGAGCGGGCGGUCGACUCGCCCCCGGGAGAUUUUUUCCUCGAGCAA [C1G A54G U63G U70G], the figure is no more than 0.026; as for AUCUCGGUAGCCAAGUUGGUUUAAGCCGCAAGACUUUAAUUUAUCACUACGAAAUCUUGAGAUCGGGCGUUCGACUCGCCCCCGGGAGAUUUUUUCCUCGAGCAA [C1A G26C], no more than 0.026; as for AUCGCGGUAGCCAAGUUGGUUUAAGGUGCAAGACUUUAAUUUAUCACUACGAAAUCUUGAGAUCGGGCGUUCGACUCGCCCCCGGGAGAUUUUUUCCUCGAGCAA [C1A U4G C27U], no more than 0.026.
In the case of AUCUCGGUAGCCAAGUUGGUCUAAGGCGCAAGACUUUAAUUUAUCACUACGAAAUCUUGAGAUCGGGCGUUCAACUCGCCCCCGGGAGAUUUUUUCCUCGAGCAA [C1A U21C G73A] it was no more than 0.026.
Take AUCUCGGGAGCUACGUUGGUUUAAGGCGCAAGACUUUAAUUUAUCACUACGAAAUCUUGAGAUCGGGCGUUCGACUCGCCCCCGUGAGAUUUUUUCCUCGAGCAA [C1A U8G C12U A14C G85U]: the nonsense suppression is no more than 0.026.
As for AUCUGGGUAGCCGAGUUCGUUUAAGGCGCAAGACUUUAAUUUAUCACUACGAAUUCUUGAGAUCCGGCGUUCGACUCGCCCCCGGGAGAUUUUUUCCUCGAGCAA [C1A C5G A13G G18C A54U G65C], the figure is no more than 0.026; as for AUCUCGGUAGCCAAGUUGUUUUAAGGCGCAAGACUUUAAUUUAUCACUACGAAAACUUGAGAUCGGGCGUUCGACUCGCCCCCGGGAGAUUUUUUCCUCGAGCAA [C1A G19U U55A], no more than 0.026; as for GUCUGGGUAGCCAAGUUGGUUUAAGGCGCACGACUUUAAUUUAUCACUACGAAAUCUUGAGAUCGGGCGUUCAACUCGCCCCCGGGAGAUUUUUUCCUCGAGCAA [C1G C5G A31C G73A], no more than 0.026.
As for AUCUCGGUAGCCAAGUUGGUUUAAGGCGCAAGACUUUAAUUUAUCACUACGAAAUCUUGAGAUCGGGCGUUCAACUCGCCCCCGGGAGAUUUUUUCCUCGAGCAA [C1A G73A], the figure is 0.112; as for GUCUCGGUAGCCAAGUUGGUUUAUGGCACAAGACUUUAAUUUAUCACUACGAAAUCUUGAGAUCGGGCGUUCGCCUCGCCACCGGGAGGUUUUUUCCUCGAGCAA [C1G A24U G28A A74C C81A A89G], no more than 0.026; as for GUCUCGGUCGCCAAGUUUGUUUAAGGCGCAAGACUUUAAUUUAUCACUACGAAAUCUUGAGAUCGGGCGUGCGACUCGCCCCCGGGAGAUUUUUUCCUCGAGCAA [C1G A9C G18U U71G], no more than 0.026.
In the case of AUCUCGGUAGCCAAGUUGGUUUAAGGCGCAAGACUUUAAUUUAUCACUACGAAAUCUUGAGGUCGGGCGUUCGCCUCGCCCCCAGGAGAUUUUUUCCUCGAGCAA [C1A A62G A74C G84A] it was no more than 0.026; in that of GUGUCGGUAGCCAAGUUGGUUUAAAGUGCAAGACUUUAAUUUAUCACUACGAAAUCUUGAGAUCGGGCGUUCGACUCGCCCCCGGGAGAUUUUUUCCUCGAGCAA [C1G C3G G25A C27U], no more than 0.026; in that of AUCUCGGUAGCCAAGUUGGUUUAAGGCGCAAGACUUUAAUUUAUCACUACGAAAUCUUGAGAUCGGGCGUUCGACUCGCUCCCGGGAGAUUUUUUCCUCGAGCAA [C1A C80U], 0.0314.
Turning to AUCGCGGUAGUCAAGUUGGUUUAAGGCGCAAGACUUUAAUUUAUCACUACGAAAUCUUGAGAUCGGGCGUUCGACUCGCCCCCGGGAGAUUUUUUCCUCGAGCAA [C1A U4G C11U], the nonsense suppression is no more than 0.026.
In the case of GUCUCGGUAGCCAAGUUGGUUUAAGGAGCAAGACUUUAAUUUAUCACUACGAAAGCUUGAGAUCGGGCGUUCGACUCGCCCCCGGGAGAUUUUUUCCUCGAGCAA [C1G C27A U55G] it was no more than 0.026.
